This note sets out measurements from ChEMBL document CHEMBL4152278 (Eur J Med Chem, 2018).

The term EC50 denotes the concentration at which the effect is half-maximal. What is called CC50 is the concentration giving 50% cytotoxicity. By half-life is commonly meant the time needed for the level to fall by half in the phase considered. A higher half-life goes with slow loss.

Data set [1] has as its system Influenza A virus. The experiment in a line: Antiviral activity against Influenza A virus (A/WSN/1933(H1N1)) infected in MDCK cells expressing wild type neuraminidase assessed as protection against virus-induced cytopathic effect after 48 hrs by CellTiter96 aqueous non-radioactive cell proliferation assay. Type of data set: functional, organism-based. Put shortly: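 Virus at 100 TCID50 was premixed with inhibitor at varied concentrations, then added to MDCK cells (1×10^5 cells/mL). Cells were held 48 h at 37 °C under 5% CO2. Cytopathic effect was read as MTS absorbance at 490 nm after 15 min. EC50 was taken from a curve fit of percent CPE versus concentration.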

A short description of data set [2]: Cytotoxicity against MDCK cells after 48 hrs by CellTiter96 aqueous non-radioactive cell proliferation assay. Type of data set: cell-based, Canis lupus familiaris. The conditions noted are these: dog.
The subject of data set [3] is Influenza A virus. As to the kind of experiment: Antiviral activity against Influenza A virus (A/WSN/1933(H1N1)) infected in BALB/c mouse assessed as protection against virus-induced infection at 48 umol/kg/day administered via oral gavage for 5 days. It counts as functional, organism-based. Put shortly:
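Female BALB/c mice (4–5 weeks old), 10 per group. Drug was given by oral gavage twice daily for 5 days at 48 μmol/kg/day. Intranasal challenge with 10 MLD50 of A/WSN/1933 (H1N1) 4 h after the first dose. PBS placebo on the same schedule. Survival was observed daily and compared by log-rank (Mantel–Cox) test.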

A short description of data set [4]: Drug uptake in MDCK cells at 100 uM after 48 hrs by LC-MS analysis. It counts as ADME, cell-based, Canis lupus familiaris. The conditions noted are these: dog. Put shortly: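 MDCK cells (2.5×10^6, grown overnight) were exposed to compound at 100 µM final in 2% FBS medium for 48 h, with a DMSO mock. Cells were washed, lysed in RIPA, methanol-precipitated at −80 °C and filtered (10 kDa cutoff). Parent and hydrolysis product were quantified by LC–MS/MS against calibration curves (0.03–300 µM) spiked into mock lysate.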

A short description of data set [5]: Half life in glycine buffer at pH 9.2 by HPLC method. It counts as physicochemical. Put shortly:
(§1)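 A 20 mM DMSO stock was diluted to 1 mM in buffer (50 mM HCl/KCl pH 1.3, acetate pH 4.1, phosphate pH 7.4 at 50 or 10 mM, borate pH 9.1, glycine pH 9.2), rat plasma or […]. Mixtures were shaken at 1000 rpm, 37 °C, and sampled over time for reversed-phase HPLC (214 or 254 nm). Half-life came from a pseudo-first-order fit; remaining parent was assessed at 96 h. Three runs for ZA derivatives, single for GOC derivatives.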

A short description of data set [6]: Half life in rabbit plasma by HPLC method. It counts as ADME, cell-free, Oryctolagus cuniculus. Put shortly: as §1
Data set [7] is described as follows: Chemical stability in HCl/KCl solution at pH 1.3 assessed as parent compound remaining after 96 hrs by HPLC method. Type of data set: physicochemical. The conditions noted are these: read-out: Stability. Put shortly:
as §1

A short description of data set [8]: Half life in HCl/KCl solution at pH 1.3 by HPLC method. It counts as physicochemical. Put shortly:
as §1

The nature of data set [9]: Metabolic stability in […] assessed as parent compound remaining after 96 hrs by HPLC method. Type of data set: ADME, cell-free, Oryctolagus cuniculus. The settings on record: rabbit, plasma; read-out: Stability.
Data set [10] can be described thus: Half life in borate buffer at pH 9.1 by HPLC method. It counts as physicochemical. Put shortly:
as §1

A short description of data set [11]: Half life in 10 mM phosphate buffer at pH 7.4 by HPLC method. It counts as physicochemical. Put shortly: as §1
The nature of data set [12]: Half life in 50 mM phosphate buffer at pH 7.4 by HPLC method. Type of data set: physicochemical. Put shortly:
as §1

A short description of data set [13]: Half life in acetate buffer at pH 4.1 by HPLC method. Type of data set: physicochemical. Put shortly:
as §1

The nature of data set [14]: Chemical stability in acetate buffer at pH 4.1 assessed as parent compound remaining after 96 hrs by HPLC method. Type of data set: physicochemical. The conditions noted are these: read-out: Stability. Put shortly:
as §1

In data set [15] the test system is Influenza A virus. As to the kind of experiment: Antiviral activity against Influenza A virus (A/WSN/1933(H1N1)) infected in BALB/c mouse assessed as mouse survival rate at 1.2 umol/kg/day administered intranasally for 5 days and measured at day 21 relative to control. The settings on record: inhaled or nasal. Type of data set: functional.
Data set [16] in a line: Half life in rat plasma by HPLC method. Type of data set: ADME, cell-free. Put shortly:
as §1

The subject of data set [17] is Influenza A virus. The experiment in a line: Antiviral activity against Influenza A virus (A/WSN/1933(H1N1)) infected in BALB/c mouse assessed as increase in mouse survival rate at 2.4 umol/kg/day administered intranasally for 5 days and measured at day 21 relative to control. Type of data set: functional, organism-based. Put shortly:
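Female BALB/c mice (4–5 weeks old), 10 per group. Drug was given by intranasal instillation twice daily for 5 days at 2.4 μmol/kg/day, with half the dose at each administration. Mice were infected intranasally with 10 MLD50 of A/WSN/1933 (H1N1) under zoletil anaesthesia, 4 h after the first dose. PBS placebo on the same schedule. Survival was followed daily and curves compared by log-rank test.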

The test system of data set [18] is Influenza A virus. As to the kind of experiment: Antiviral activity against Influenza A virus (A/WSN/1933(H1N1)) infected in BALB/c mouse assessed as increase in mouse survival rate at 1.2 umol/kg/day administered intranasally for 5 days and measured at day 21 relative to control. Type of data set: functional, organism-based.
Data set [19] in a line: Half life in human serum at 16 mg. It counts as ADME, organism-based.

Structures are written as SMILES. Calls of active or inactive are those of the source.

Consider `CCC(CC)O[C@@H]1C=C(C(=O)O)C[C@H](N)[C@H]1NC(C)=O` [OSELTAMIVIR CARBOXYLATE], for which, in the data set on Influenza A virus [1], the EC50 was 16 nM. Also, in data set [2], the CC50 at 48 h was over 100 µM.

As for `CCOC(=O)C1=C[C@@H](OC(CC)CC)[C@H](NC(C)=O)[C@@H](N)C1`, the outcome in the data set on Influenza A virus [3] was Active.

`CCCCCCCC(=O)/N=C(\N)N[C@H]1CC(C(=O)O)=C[C@@H](OC(CC)CC)[C@@H]1NC(C)=O` showed a Drug uptake in data set [4] of 1225 nM. Besides, the EC50 in the data set with Influenza A virus [1] turned out to be 1 nM. The half-life in data set [5] is 0.933 days; in [6], 4 days; in [8], over 4 days; in [10], 1090 min. For the same compound, in [2], the cytotoxic concentration (CC50) at 48 h is over 100 µM. Besides, the remaining at 96 h in [7] is over 75%; in [9], 55%. In addition, in the data set with Influenza A virus [3], the result was Active.

For `CCC(CC)O[C@@H]1C=C(C(=O)O)C[C@H](N/C(N)=N/C(=O)[C@@H](C)c2ccc3cc(OC)ccc3c2)[C@H]1NC(C)=O`, the EC50 in the data set on Influenza A virus [1] was 2 nM. Moreover, the half-life in [5] was 3.39 days; in data set [6] it was over 4 days; in [11] it was 2.9 days; in data set [8], over 4 days; in data set [12], 2.7 days; in [10], 4600 min. Further, the CC50 at 48 h in data set [2] was over 100 µM. Besides, the remaining at 96 h was over 75% in [7] and 76% in data set [9].

Turning to `CCCCCCCC(=O)/N=C(\N)N[C@H]1C=C(C(=O)O)O[C@@H]([C@H](O)[C@H](O)CO)[C@@H]1NC(C)=O`, the half-life is over 4 days in data set [13]; 2.37 days in data set [11]; 1770 min in data set [16]; over 4 days in [8]; 1.63 days in data set [12]; 1570 min in data set [10]. Also, the EC50 with Influenza A virus [1] is 90 nM. For the same compound, the remaining at 96 h in [14] and in data set [7] was over 75% each time. The CC50 at 48 h in [2] is over 100 µM. Also, in the data set on Influenza A virus [15], the survival at 1.2 µmol/kg turned out to be 100%. Moreover, the result with Influenza A virus [17] was Active.

Turning to `CC(=O)N[C@H]1[C@H]([C@H](O)[C@H](O)CO)OC(C(=O)O)=C[C@@H]1NC(=N)N` [ZANAMIVIR], in the data set with Influenza A virus [18], the outcome was Active. For the same compound, the concentration giving a half-maximal response (EC50) in the data set with Influenza A virus [1] is 27 nM.

On to `COc1ccc2cc([C@H](C)C(=O)/N=C(\N)N[C@H]3C=C(C(=O)O)O[C@@H]([C@H](O)[C@H](O)CO)[C@@H]3NC(C)=O)ccc2c1`, for which the EC50 in the data set with Influenza A virus [1] turned out to be 140 nM. Further, the CC50 at 48 h in data set [2] is over 100 µM. For the same compound, the survival at 1.2 µmol/kg with Influenza A virus [15] came out at 70%. Further, the half-life in data set [11] was 2.8 days; in data set [16], 4060 min.

Take `CCC(CC)O[C@@H]1C=C(P(=O)(O)O)C[C@H](NC(=N)N)[C@H]1NC(C)=O`: the EC50 in the data set with Influenza A virus [1] turned out to be 3.8 nM.

For `CCC(CC)O[C@@H]1C=C(P(=O)(O)O)C[C@H](N/C(N)=N/C(=O)CSc2ccc3ccccc3c2)[C@H]1NC(C)=O`, in the data set on Influenza A virus [1], the EC50 stood at 0.8 nM.

For `CCC(CC)O[C@@H]1C=C(C(=O)O)C[C@H](NC(=N)N)[C@H]1NC(C)=O`, the EC50 in the data set with Influenza A virus [1] worked out at 7 nM. For the same compound, in data set [2], the CC50 at 48 h was over 100 µM.

With `CC(=O)N[C@H]1[C@H]([C@H](O)[C@H](O)CO)OC(C(=O)O)=C[C@@H]1N=C(N)N` [ZANAMIVIR], the half-life in data set [19] lay in the range of 120 to 300 min. The CC50 at 48 h in [2] is over 100 µM.
